The values that follow come from ChEMBL document CHEMBL1949512, “RO4383596, an orally active KDR, FGFR, and PDGFR inhibitor: synthesis and biological evaluation” (Bioorg Med Chem, 2005).

As usually defined, the IC50 is the concentration needed to halve the response being measured.

For test [1], the target named is Platelet-derived growth factor receptor (Homo sapiens, UniProt P09619+P16234). Description: Inhibition of human recombinant His-tagged intracellular domain of PDGFR using biotin-EEEEYFELV as substrate by HTRF assay.
For test [2], the target named is Epidermal growth factor receptor (Homo sapiens, UniProt P00533). Briefly: Inhibition of human recombinant His-tagged intracellular domain of EGFR using biotin-EEEEYFELV as substrate by HTRF assay. For orientation: Time-resolved FRET reads energy transfer from a long-lived donor to a nearby acceptor.
Sequence of Epidermal growth factor receptor (P00533 whole entry, the tested form may be a part): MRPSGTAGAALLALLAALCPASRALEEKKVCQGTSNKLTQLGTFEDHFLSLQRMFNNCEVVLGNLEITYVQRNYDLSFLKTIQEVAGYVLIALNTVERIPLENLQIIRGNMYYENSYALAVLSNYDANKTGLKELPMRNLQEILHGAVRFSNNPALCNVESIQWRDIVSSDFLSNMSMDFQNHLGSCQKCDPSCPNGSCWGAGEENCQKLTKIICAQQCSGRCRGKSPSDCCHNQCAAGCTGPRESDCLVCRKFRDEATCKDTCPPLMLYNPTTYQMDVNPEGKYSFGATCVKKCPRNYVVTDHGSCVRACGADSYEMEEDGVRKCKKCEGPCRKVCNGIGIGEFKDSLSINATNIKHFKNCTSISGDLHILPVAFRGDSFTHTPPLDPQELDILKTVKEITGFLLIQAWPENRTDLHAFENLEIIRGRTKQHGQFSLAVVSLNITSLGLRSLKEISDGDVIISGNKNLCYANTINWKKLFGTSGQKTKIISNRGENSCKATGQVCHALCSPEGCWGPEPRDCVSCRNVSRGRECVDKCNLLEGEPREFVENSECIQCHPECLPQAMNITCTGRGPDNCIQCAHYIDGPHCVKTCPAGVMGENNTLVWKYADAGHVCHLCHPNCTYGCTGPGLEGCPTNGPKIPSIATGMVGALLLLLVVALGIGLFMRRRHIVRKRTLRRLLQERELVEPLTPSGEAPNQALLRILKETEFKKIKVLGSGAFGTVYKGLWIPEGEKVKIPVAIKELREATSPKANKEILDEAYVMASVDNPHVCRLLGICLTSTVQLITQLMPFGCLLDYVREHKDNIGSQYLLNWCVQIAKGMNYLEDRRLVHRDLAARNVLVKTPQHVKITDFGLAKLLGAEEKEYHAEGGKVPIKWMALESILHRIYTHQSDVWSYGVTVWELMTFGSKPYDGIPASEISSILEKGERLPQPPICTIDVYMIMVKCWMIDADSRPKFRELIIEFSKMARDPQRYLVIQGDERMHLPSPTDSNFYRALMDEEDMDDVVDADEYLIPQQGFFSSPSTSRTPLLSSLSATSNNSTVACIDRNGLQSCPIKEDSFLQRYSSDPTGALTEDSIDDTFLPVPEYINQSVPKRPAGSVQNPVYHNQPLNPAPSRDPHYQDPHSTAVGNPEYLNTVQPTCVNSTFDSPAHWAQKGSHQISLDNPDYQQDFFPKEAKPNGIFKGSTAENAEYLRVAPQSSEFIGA
For test [3], the target named is T1, Vascular endothelial growth factor receptor 2 (Homo sapiens, UniProt P35968). Description: Inhibition of human recombinant EE-tagged intracellular domain of KDR using biotin-EEEEYFELVAKKKK as substrate by HTRF assay.
T1 sequence (P35968 whole entry, the tested form may be a part): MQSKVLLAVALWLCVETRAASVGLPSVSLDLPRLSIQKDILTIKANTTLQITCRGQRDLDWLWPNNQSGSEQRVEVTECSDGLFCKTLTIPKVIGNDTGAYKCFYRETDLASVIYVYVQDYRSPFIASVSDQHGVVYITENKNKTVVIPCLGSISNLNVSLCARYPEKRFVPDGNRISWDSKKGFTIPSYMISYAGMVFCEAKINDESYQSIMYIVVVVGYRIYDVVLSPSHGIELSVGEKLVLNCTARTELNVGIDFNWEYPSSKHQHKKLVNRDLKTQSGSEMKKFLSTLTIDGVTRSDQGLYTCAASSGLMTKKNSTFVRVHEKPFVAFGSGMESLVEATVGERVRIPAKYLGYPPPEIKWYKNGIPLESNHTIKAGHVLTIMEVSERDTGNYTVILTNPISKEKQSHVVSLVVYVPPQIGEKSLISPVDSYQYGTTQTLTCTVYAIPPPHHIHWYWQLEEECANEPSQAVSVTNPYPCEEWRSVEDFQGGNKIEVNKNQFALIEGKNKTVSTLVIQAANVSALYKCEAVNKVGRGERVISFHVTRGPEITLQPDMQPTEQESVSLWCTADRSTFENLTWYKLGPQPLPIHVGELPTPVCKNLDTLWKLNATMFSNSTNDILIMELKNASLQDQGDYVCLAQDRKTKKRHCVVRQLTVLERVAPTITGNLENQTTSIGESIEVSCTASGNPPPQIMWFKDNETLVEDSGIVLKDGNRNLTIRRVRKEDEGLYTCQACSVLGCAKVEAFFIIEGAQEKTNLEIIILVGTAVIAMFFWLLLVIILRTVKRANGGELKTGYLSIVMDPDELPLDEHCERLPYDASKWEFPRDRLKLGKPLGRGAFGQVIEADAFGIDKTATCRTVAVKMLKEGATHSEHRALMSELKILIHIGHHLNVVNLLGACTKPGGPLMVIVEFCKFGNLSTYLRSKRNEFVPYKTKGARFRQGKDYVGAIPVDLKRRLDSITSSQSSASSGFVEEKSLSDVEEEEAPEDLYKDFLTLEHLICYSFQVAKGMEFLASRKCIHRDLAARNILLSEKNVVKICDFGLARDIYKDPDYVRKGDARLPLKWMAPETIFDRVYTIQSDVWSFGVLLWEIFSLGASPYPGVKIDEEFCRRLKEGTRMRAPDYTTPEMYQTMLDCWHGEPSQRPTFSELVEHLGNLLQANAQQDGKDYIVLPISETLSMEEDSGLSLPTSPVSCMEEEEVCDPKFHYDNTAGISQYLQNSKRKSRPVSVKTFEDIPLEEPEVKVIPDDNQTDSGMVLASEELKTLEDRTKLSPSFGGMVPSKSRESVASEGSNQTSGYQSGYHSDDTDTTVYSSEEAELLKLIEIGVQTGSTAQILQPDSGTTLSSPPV
In test [4] the target is Fibroblast growth factor receptor (Homo sapiens, UniProt P22607+P11362+P22455+P21802). Briefly: Inhibition of human recombinant GST-tagged intracellular domain of FGFR using biotin-EEEEYFELV as substrate by HTRF assay.
The target in test [5] is T1, Vascular endothelial growth factor receptor 2. Description: Inhibition of KDR in HUVEC assessed as ERK1/2 phosphorylation by Western blot analysis. Put shortly:
(§1)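 HUVECs at passages 2–4 were grown to 70% confluency and serum-starved 18 h in EBM-2 with 1.0% HI-FBS. Compound was added 1 h before 50 ng/mL rhVEGF. Cells were lysed on ice 5 min after stimulation and lysates immunoblotted, with actin used to normalize loading.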
For orientation: In western blotting, separated proteins are transferred to a membrane and probed.

Test [6] has the same target. Description: Inhibition of KDR in HUVEC assessed as AKT phosphorylation by Western blot analysis. The method in brief:
as §1

Test [7] has the same target. Description: Inhibition of KDR autophosphorylation in HUVEC by Western blot analysis. The method in brief: as §1

Consider `COc1ccc(N2Cc3cnc(Nc4ccccc4)nc3N([C@@H]3CC[C@@H](O)C3)C2=O)cc1`, for which the IC50 worked out at 28 nM in test [1], 239 nM in test [2], 12 nM in test [3] and 35 nM in test [4].

Regarding `COc1ccc(N2Cc3cnc(Nc4ccccc4)nc3N([C@H]3CC[C@H](O)C3)C2=O)cc1`, the IC50 in test [1] worked out at 33 nM; in test [2], 365 nM; in test [3], 15 nM; in test [4], 37 nM.

With `COc1ccc(N2Cc3cnc(Nc4ccccc4)nc3N([C@@H]3CC[C@@H](O)C3)C2=O)cc1` (racemic), the inhibition entry in test [5], in test [6] and in test [7] was “Dose-dependent effect” each time.
